Where two headings read alike, the source gives them in different places.
Key:
CD8+ T cells = test: T cell IFNγ secretion assay; type: cell-based, mouse; settings: for EC50: Mus musculus, T-cell
F4/80+ macrophages = test: Mouse macrophage assay; type: cell-based; settings: 10 µM NECA
CD103+ DC [1] = test: CD103+ DC mouse bone marrow differentiation cultures; type: cell-based
CD103+ DC [2] = test: Pinocytosis assay; type: cell-based, mouse
Summary of the method: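 1e6 iDCs were incubated with Alexa 488–ovalbumin (50 µg/mL final) in complete T cell medium for 30 min at 37°C, with 4°C as negative control. Cells were washed twice in ice-cold DPBS, kept chilled and analysed by flow cytometry.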

CD103+ DC [3] = test: Analysis of antigen presentation; type: cell-based, mouse
OT-1 CD8+ T cells [4] = test: CD103+ DC co-culture with OT-1 CD8+ T cells; type: cell-based, mouse
monocyte-derived DCs = test: Antigen-specific priming of HLA-A*0201 Melan-A CD8+ T cells; type: cell-based, human
MCA205 tumors = MCA205 tumors in immunodeficient NSG mice; type: in vivo, mouse; settings: AZD4635 and anti-PD-L1 (D265A)
Summary of the method: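 NSG mice got MCA205 cells sc (1×10^6 in PBS, right flank), with randomisation at 50–90 mm3. Treatment was oral test compound nanosuspension plus anti-PD-L1 (mIgG1 D265A, ip 10 mg/kg twice weekly). Tumor volume was measured twice weekly.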

MC38-OVA tumors [5] = test: MC38-OVA syngeneic tumor model; type: in vivo, mouse
Summary of the method: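 C57BL/6 mice bore sc MC38-OVA (5×10^5 cells in PBS) and were randomised at 80–100 mm3. Anti-CD8 or rat IgG2b isotype was injected every 3 days. Mice also got oral test compound 50 mg/kg twice daily plus anti-PD-L1 10 mg/kg ip twice weekly. Tumor volume was tracked twice weekly.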

MC38 tumors [6] = test: Gene expression analysis of MC38 tumors; type: in vivo, mouse; settings: 14 days treatment
Summary of the method: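 Mice bearing sc MC38 tumors were treated with test compound for 14 days. Tumor gene expression was profiled with the NanoString Mouse PanCancer Immune Profiling Panel.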

MC38 tumors [7] = test: Tumor immunophenotyping flow cytometry of MC38 tumors; type: in vivo, mouse
MC38-OVA tumors [8] = test: Ex vivo stimulation cytokine flow cytometry of MC38-OVA tumors; type: in vivo, mouse; settings: for IFN-γ, TNF-α, IL-2, granzyme B and CD107a on CD8+ T cells: PMA/ionomycin ex vivo stimulation
Summary of the method: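 Dissociated MC38-OVA tumor cells were plated at 2–4e5 live cells/well in complete T cell medium. […] CD8+ T and NK cell cytokines and CD107a were then read by flow cytometry.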

tumor draining LN cells = test: ELISpot assay of tumor draining lymph node cells; type: in vivo, mouse; settings: combination with anti-PD-L1; MC38-OVA tumor-bearing mice
OT-1 CD8+ T cells [9] = test: Ex vivo CD103+ DC isolation and OT-I T cell co-culture; type: in vivo, mouse; settings: CD103+ DC from TdLN of MC38-OVA mice
[10] = 5 μM NECA, dead MC38-OVA tumor cells
[11] = DC differentiated with 5 µM NECA, loaded with SIINFEKL peptide
[12] = whole ovalbumin protein, AZD4635+NECA
[13] = AZD4635 + NECA, dead MC38-OVA tumor cells

SMILES: CCNC(=O)[C@H]1O[C@@H](n2cnc3c(N)ncnc32)[C@H](O)[C@@H]1O [NECA, 5′-(N-ethylcarboxamido) adenosine]
- suppression of IFN-γ secretion (CD8+ T cells; 1 µM NECA, CD3/CD28 beads): 80%
- suppression of MHCII expression relative to DMSO-treated controls (F4/80+ macrophages): > 90%
- CD103+ cells (CD103+ DC [1]; 5 µM NECA, untreated 80%): 57%
- reduction of fluorescent OVA uptake (CD103+ DC [2]; NECA 5 µM): ~50%
- antigen presentation compared with untreated CD103+ DC (CD103+ DC [3]; SIINFEKL pulsed cultures, NECA 5 µM): less than a third
- antigen presentation compared with untreated cells (CD103+ DC [3]; whole ovalbumin protein, NECA 5 µM): a log-fold reduced
- reduction of CD107a response (OT-1 CD8+ T cells [4]; [10]): 75%
- reduction of IFN-γ response (OT-1 CD8+ T cells [4]; [10]): 75%
- reduction of CD107a expression by OT-1 CD8+ T cells (OT-1 CD8+ T cells [4]; [11]): 72%
- reduction of IFN-γ secretion by OT-1 CD8+ T cells (OT-1 CD8+ T cells [4]; [11]): 60%
- Melan-A26-35 tetramer positive CD8+ T cells (monocyte-derived DCs): 2.5%
- reduction of cross-priming function of DCs (monocyte-derived DCs; 5 µM NECA): greater than 90%

SMILES: Cc1cc(-c2nnc(N)nc2-c2ccc(F)cc2)cc(Cl)n1 [AZD4635]
- EC50 (CD8+ T cells; read-out: EC50 restoration of IFN-γ secretion, 0.1 µM NECA): 53 nM
- EC50 (CD8+ T cells; read-out: EC50 restoration of IFN-γ secretion, 1 µM NECA): 598 nM
- restoration of IFN-γ secretion (CD8+ T cells; in presence of NECA): back to baseline levels
- antitumor activity in immunodeficient mice (MCA205 tumors): completely abrogated
- tumor efficacy of combination (MC38-OVA tumors [5]; AZD4635 50 mg/kg twice daily with αPD-L1 10 mg/kg): appreciable beneficial combination effect
- antitumor activity after depletion of CD8 T cells (MC38-OVA tumors [5]; AZD4635+PD-L1 treatments, antimouse CD8 antibody): completely abrogated
- expression of genes associated with immune activation relative to vehicle (MC38 tumors [6]): upregulated expression
- MHCII and CD86 expression on CD11c+ DCs and F4/80+ macrophages (MC38 tumors [7]; 14 days, single agent): increased expression
- intratumoral frequencies of DCs and macrophages (MC38 tumors [7]; 14 days, single agent): did not increase
- frequency of infiltrating CD8+ cytotoxic lymphocytes compared with vehicle (MC38 tumors [7]; in combination with anti-PD-L1): significantly increased
- NK cell IFN-γ production (MC38-OVA tumors [8]; combination with anti-PD-L1): minimal increase
- NK cell TNF-α production and CD107a expression (MC38-OVA tumors [8]; combination with anti-PD-L1): strong increase
- IFN-γ, TNF-α, IL-2, granzyme B and CD107a on CD8+ T cells (MC38-OVA tumors [8]; combination with anti-PD-L1): most significantly increased
- IFN-γ, TNF-α, IL-2, granzyme B and CD107a on CD8+ T cells (MC38-OVA tumors [8]; single agent): all enhanced
- IFN-γ response to OVA and p15E peptides (tumor draining LN cells): Strong activation of IFN-γ
- differentiation into CD103+ DC (CD103+ DC [1]; 3 µM AZD4635 then NECA): able to differentiate into CD103^+ DC efficiently
- rescue of fluorescent OVA uptake (CD103+ DC [2]; AZD4635 3 µM with NECA): almost to levels in untreated control
- rescue of antigen presentation compared with NECA treatment (CD103+ DC [3]; SIINFEKL pulsed cultures, AZD4635 3 µM + NECA): twofold
- antigen presentation level versus untreated CD103+ DCs (CD103+ DC [3]; [12]): restored to a level comparable to untreated
- increase of antigen presentation compared with NECA (CD103+ DC [3]; [12]): nearly fivefold
- restoration of CD107a and IFN-γ (OT-1 CD8+ T cells [4]; AZD4635 + NECA, SIINFEKL peptide): comparable to untreated cells
- CD107a response relative to responses elicited by untreated cells (OT-1 CD8+ T cells [4]; [13]): 87%
- IFN-γ response compared with untreated cells (OT-1 CD8+ T cells [4]; [13]): not statistically different
- proliferation of OT-1 CD8+ T cells (OT-1 CD8+ T cells [9]; anti-PD-L1+AZD4635 combination): 53%
- proliferation of OT-1 CD8+ T cells (OT-1 CD8+ T cells [9]; single agent, vehicle 5.8%): 28%
- Melan-A26-35 tetramer positive CD8+ T cells (monocyte-derived DCs; 5 µM NECA, AZD4635 3 µM where given, tabulated, 4 donors, no NECA 32%): 16%
